Source: ChEMBL document CHEMBL3616437, “Thiazole compounds with activity against Cryptococcus gattii and Cryptococcus neoformans in vitro” (Eur J Med Chem, 2015)
Converted amounts (≈) assume the structure as drawn.

Assays:
[1] = system: Cryptococcus gattii species complex; experiment: Antifungal activity against Cryptococcus gattii 23/10993 after 48 to 72 hrs by broth microdilution method; assay type: functional, Cryptococcus bacillisporus
Procedure, shortened: (§1)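 CLSI M27-A3 broth microdilution in RPMI with L-glutamine, buffered to pH 7.0 with 0.165 M MOPS. Colonies grown twice on SDA, 48 h at 35°C. Inoculum set to 70% transmittance at 530 nm, then diluted to 1-5 x10^3 cells/mL. Test agents dissolved in DMSO, serially diluted, tested at 0.1 to 62.5 µM. Plates held at 35°C for 48-72 h. MIC is the lowest concentration giving an optically clear well, read visually against drug-free growth controls.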

Cryptococcus neoformans [2] = experiment: Antifungal activity against Cryptococcus neoformans VM-MCMMPI after 48 to 72 hrs by broth microdilution method; assay type: functional
Procedure, shortened: (§2)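 CLSI M27-A3 broth microdilution. Isolates subcultured twice on SDA, 48 h at 35°C. Saline suspension adjusted to 70% transmittance at 530 nm, then diluted to 1-5 x10^3 cells/mL in RPMI with L-glutamine, 0.165 M MOPS, pH 7.0. Compounds in DMSO, tested at […]. 35°C for 48-72 h. MIC read visually as the lowest concentration giving an optically clear well.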

[3] = system: Cryptococcus gattii species complex; experiment: Antifungal activity against Cryptococcus gattii L27/01 after 48 to 72 hrs by broth microdilution method; assay type: functional, Cryptococcus bacillisporus; procedure, shortened: as §1
[4] = system: Cryptococcus gattii species complex; experiment: Antifungal activity against Cryptococcus gattii LMM818 after 48 to 72 hrs by broth microdilution method; assay type: functional, Cryptococcus bacillisporus; procedure, shortened: as §1
[5] = system: Cryptococcus gattii species complex; experiment: Antifungal activity against Cryptococcus gattii L28/02 after 48 to 72 hrs by broth microdilution method; assay type: functional, Cryptococcus bacillisporus; procedure, shortened: as §1
[6] = system: Cryptococcus gattii species complex; experiment: Antifungal activity against Cryptococcus gattii 547/OTTI-97-PI-10 after 48 to 72 hrs by broth microdilution method; assay type: functional, Cryptococcus bacillisporus; procedure, shortened: as §1
[7] = system: Cryptococcus gattii species complex; experiment: Antifungal activity against Cryptococcus gattii 135L/03 after 48 to 72 hrs by broth microdilution method; assay type: functional, Cryptococcus bacillisporus; procedure, shortened: as §1
Cryptococcus neoformans [8] = experiment: Antifungal activity against Cryptococcus neoformans 28JF after 48 to 72 hrs by broth microdilution method; assay type: functional; procedure, shortened: as §2
Cryptococcus neoformans [9] = experiment: Antifungal activity against Cryptococcus neoformans ATCC 24067 after 48 to 72 hrs by broth microdilution method; assay type: functional; procedure, shortened: as §2
[10] = Cytotoxicity against C57BL/6 mouse peritoneal macrophages assessed as cell viability measured after 48 hrs by MTT assay; assay type: cell-based; conditions: C57BL/6, Peritoneal macrophage cell
Procedure, shortened: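 Thioglycollate-elicited peritoneal macrophages from male C57BL/6 mice, 6–8 weeks old, in RPMI with 10% FBS. Seeded 1 x 10^5 cells/well, pre-incubated 24 h at 37°C. Exposed 48 h at 37°C, 5% CO2, to eight nonserial dilutions from 100 to 0.0128 µM, with 0.5% DMSO control. MTT read-out, % inhibition versus DMSO control. IC50 reported as median with 95% CI. Triplicate, two independent experiments.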

Cryptococcus neoformans [11] = experiment: Ratio of compound MIC for Cryptococcus neoformans LMM820 in presence of amphotericin B to compound MIC for Cryptococcus neoformans LMM820 in absence of amphotericin B by checkerboard microtiter test; assay type: functional
Procedure, shortened: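 Checkerboard microdilution: eight two-fold dilutions of test compound (0.11 to 15.6 µM) crossed with amphotericin B (0.025 to 3.9 µM, in DMSO) or fluconazole (0.48 to 62.5 µM, in water). Inoculum per CLSI M27-A3 in RPMI-MOPS pH 7.0, 1-5 x10^3 cells/mL. Growth 48 to 72 h. Effective MIC is the combination concentration giving complete inhibition. FICs derived from MICs in combination versus alone.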

[12] = system: Cryptococcus gattii species complex; experiment: Antifungal activity against Cryptococcus gattii ICB181 after 48 to 72 hrs by broth microdilution method; assay type: functional, Cryptococcus bacillisporus; procedure, shortened: as §1
Cryptococcus neoformans [13] = experiment: Antifungal activity against Cryptococcus neoformans 5396 after 48 to 72 hrs by broth microdilution method; assay type: functional; procedure, shortened: as §2
[14] = Selectivity index, ratio of IC50 for C57BL/6 mouse peritoneal macrophages to MIC for Cryptococcus neoformans ATCC 24067
Procedure, shortened: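 SI = IC50/MIC. Thioglycollate-elicited peritoneal macrophages from C57BL/6 mice are seeded at 1 x 10^5/well. They are exposed for 48 h at 37°C to eight concentrations from 100 to 0.0128 µM. Viability read by MTT versus 0.5% DMSO control, triplicate in two experiments.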

[15] = system: Cryptococcus gattii species complex; experiment: Antifungal activity against Cryptococcus gattii L24/01 after 48 to 72 hrs by broth microdilution method; assay type: functional, Cryptococcus bacillisporus; procedure, shortened: as §1
[16] = system: Cryptococcus bacillisporus; experiment: Antifungal activity against Cryptococcus gattii ATCC 32608 after 48 to 72 hrs by broth microdilution method; assay type: functional; procedure, shortened: as §1
Cryptococcus neoformans [17] = experiment: Antifungal activity against Cryptococcus neoformans F10 after 48 to 72 hrs by broth microdilution method; assay type: functional; procedure, shortened: as §2
[18] = system: Cryptococcus gattii species complex; experiment: Antifungal activity against Cryptococcus gattii 196L/03 after 48 to 72 hrs by broth microdilution method; assay type: functional, Cryptococcus bacillisporus; procedure, shortened: as §1
Cryptococcus neoformans [19] = experiment: Antifungal activity against Cryptococcus neoformans ATCC 28957 after 48 to 72 hrs by broth microdilution method; assay type: functional; procedure, shortened: as §2
Cryptococcus neoformans [20] = experiment: Antifungal activity against Cryptococcus neoformans LMM820 after 48 to 72 hrs by broth microdilution method; assay type: functional; procedure, shortened: as §2
[21] = system: Cryptococcus gattii species complex; experiment: Antifungal activity against Cryptococcus gattii 1913ER after 48 to 72 hrs by broth microdilution method; assay type: functional, Cryptococcus bacillisporus; procedure, shortened: as §1
Cryptococcus neoformans [22] = experiment: Antifungal activity against Cryptococcus neoformans WP after 48 to 72 hrs by broth microdilution method; assay type: functional; procedure, shortened: as §2
Cryptococcus neoformans [23] = experiment: Antifungal activity against Cryptococcus neoformans 27JF after 48 to 72 hrs by broth microdilution method; assay type: functional; procedure, shortened: as §2
Cryptococcus neoformans [24] = experiment: Antifungal activity against Cryptococcus neoformans ATCC 62066 after 48 to 72 hrs by broth microdilution method; assay type: functional
Cryptococcus neoformans [25] = experiment: Antifungal activity against Cryptococcus neoformans CN31 after 48 to 72 hrs by broth microdilution method; assay type: functional; procedure, shortened: as §2
[26] = Selectivity index, ratio of IC50 for African green monkey Vero cells to MIC for Cryptococcus neoformans ATCC 24067; assay type: toxicity, cell-based
Cryptococcus neoformans [27] = experiment: Antifungal activity against Cryptococcus neoformans 96806 after 48 to 72 hrs by broth microdilution method; assay type: functional; procedure, shortened: as §2
Vero = experiment: Cytotoxicity against African green monkey Vero cells assessed as cell viability measured after 48 hrs by MTT assay; assay type: cell-based; conditions: Chlorocebus sabaeus
Procedure, shortened: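 VERO cells in D-MEM with 5% FBS, used up to 20 passages. Seeded 1 x 10^4 cells/well, pre-incubated 24 h at 37°C. Exposed 48 h at 37°C, 5% CO2, to eight nonserial dilutions from 100 to 0.0128 µM, with 0.5% DMSO control. MTT reduction read-out, corrected for background and blank. IC50 reported as median with 95% CI. Triplicate, two independent experiments.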

MIC [1]: 1.4 µM (≈ 0.408 µg/mL)
MIC (Cryptococcus neoformans [2]): 0.5 µM (≈ 0.146 µg/mL)
MIC [3]: 0.8 µM (≈ 0.233 µg/mL)
MIC [4]: 1.4 µM (≈ 0.408 µg/mL)
MIC [5]: 1.4 µM (≈ 0.408 µg/mL)
MIC [6]: 1.7 µM (≈ 0.495 µg/mL)
MIC [7]: 0.9 µM (≈ 0.262 µg/mL)
MIC (Cryptococcus neoformans [8]): 0.6 µM (≈ 0.175 µg/mL)
MIC (Cryptococcus neoformans [9]): 0.45 µM (≈ 0.131 µg/mL)
MIC [12]: 0.7 µM (≈ 0.204 µg/mL)
MIC (Cryptococcus neoformans [13]): 0.5 µM (≈ 0.146 µg/mL)
MIC [15]: 1.4 µM (≈ 0.408 µg/mL)
MIC [16]: 1.4 µM (≈ 0.408 µg/mL)
MIC (Cryptococcus neoformans [17]): 0.7 µM (≈ 0.204 µg/mL)
MIC [18]: 1.4 µM (≈ 0.408 µg/mL)
MIC (Cryptococcus neoformans [19]): 0.6 µM (≈ 0.175 µg/mL)
MIC (Cryptococcus neoformans [20]): 0.5 µM (≈ 0.146 µg/mL)
MIC [21]: 0.9 µM (≈ 0.262 µg/mL)
MIC (Cryptococcus neoformans [22]): 0.9 µM (≈ 0.262 µg/mL)
MIC (Cryptococcus neoformans [23]): 1.2 µM (≈ 0.35 µg/mL)
MIC (Cryptococcus neoformans [24]): 0.6 µM (≈ 0.175 µg/mL)
MIC (Cryptococcus neoformans [25]): 0.5 µM (≈ 0.146 µg/mL)
MIC (Cryptococcus neoformans [27]): 0.9 µM (≈ 0.262 µg/mL)
Compound: COc1ccc(-c2csc(N/N=C(\C)CCO)n2)cc1
MFC [1]: 3.9 µM (≈ 1.14 µg/mL)
MFC (Cryptococcus neoformans [2]): 3.9 µM (≈ 1.14 µg/mL)
MFC [3]: 1.9 µM (≈ 0.554 µg/mL)
MFC [4]: 3.9 µM (≈ 1.14 µg/mL)
MFC [5]: 3.9 µM (≈ 1.14 µg/mL)
MFC [6]: 3.9 µM (≈ 1.14 µg/mL)
MFC [7]: 3.9 µM (≈ 1.14 µg/mL)
MFC (Cryptococcus neoformans [8]): 3.9 µM (≈ 1.14 µg/mL)
IC50 [10]: > 100 µM
fractional inhibitory concentration index (FICI) (Cryptococcus neoformans [11]): 2.58
MFC [12]: 1.9 µM (≈ 0.554 µg/mL)
MFC (Cryptococcus neoformans [13]): 3.9 µM (≈ 1.14 µg/mL)
Ratio [14]: 222
MFC [15]: 3.9 µM (≈ 1.14 µg/mL)
MFC [16]: 3.9 µM (≈ 1.14 µg/mL)
MFC (Cryptococcus neoformans [17]): 3.9 µM (≈ 1.14 µg/mL)
MFC [18]: 3.9 µM (≈ 1.14 µg/mL)
MFC (Cryptococcus neoformans [19]): 3.9 µM (≈ 1.14 µg/mL)
MFC (Cryptococcus neoformans [20]): 3.9 µM (≈ 1.14 µg/mL)
MFC [21]: 1.9 µM (≈ 0.554 µg/mL)
MFC (Cryptococcus neoformans [22]): 3.9 µM (≈ 1.14 µg/mL)
MFC (Cryptococcus neoformans [23]): 7.8 µM (≈ 2.27 µg/mL)
MFC (Cryptococcus neoformans [24]): 15.6 µM (≈ 4.55 µg/mL)
MFC (Cryptococcus neoformans [25]): 7.8 µM (≈ 2.27 µg/mL)
selectivity ratio [26]: 111
MFC (Cryptococcus neoformans [27]): 3.9 µM (≈ 1.14 µg/mL)
IC50 (Vero): > 100 µM
